Drawing on ChEMBL document CHEMBL1150347, “A prodomain peptide of Plasmodium falciparum cysteine protease (falcipain-2) inhibits malaria parasite development” (J Med Chem, 2008), this text covers Activity, Ki and inhibition for eight molecules.

Structures are written as SMILES. The source made the active and inactive calls. The calls are words filed in the database; no cut-off is given here. Residues, ends and D or L forms follow the SMILES beside them.

The test system of assay [1] is Plasmodium falciparum. Kind of assay: Growth inhibition at 24 hrs of Plasmodium falciparum 3D7 by [3H]hypoxanthine uptake. Type of assay: functional, organism-based. The procedure, abridged: (§1)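 Synchronized ring-stage P. falciparum-infected RBCs incubated 24 h with a range of peptide concentrations, with OVA peptide as control. About 1 µCi [3H]hypoxanthine added per well and cultures kept a further 24 h. Cells harvested and incorporated label counted by scintillation.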

Assay [2] has as its target T1, Falcipain 2 (Plasmodium falciparum) (UniProt Q9N6S8).
T1 sequence (whole entry): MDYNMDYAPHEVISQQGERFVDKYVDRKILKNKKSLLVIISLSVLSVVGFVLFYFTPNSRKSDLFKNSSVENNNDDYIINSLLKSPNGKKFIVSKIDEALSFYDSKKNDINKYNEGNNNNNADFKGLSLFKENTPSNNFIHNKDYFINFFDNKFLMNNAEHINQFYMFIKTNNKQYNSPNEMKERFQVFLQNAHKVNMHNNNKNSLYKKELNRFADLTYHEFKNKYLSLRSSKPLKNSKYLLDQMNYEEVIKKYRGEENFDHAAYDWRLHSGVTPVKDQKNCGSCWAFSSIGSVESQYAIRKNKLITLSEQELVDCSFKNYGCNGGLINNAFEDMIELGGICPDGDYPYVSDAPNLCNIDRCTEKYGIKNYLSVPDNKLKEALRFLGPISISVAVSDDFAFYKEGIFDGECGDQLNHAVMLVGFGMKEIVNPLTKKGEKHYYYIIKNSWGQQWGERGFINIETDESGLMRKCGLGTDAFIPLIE
Briefly: Inhibition of Plasmodium falciparum falcipain-2 in RBC assessed as hemoglobin degradation after 24 hrs by SDS-PAGE. The procedure, abridged: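 Ring-stage P. falciparum treated 24 h. Infected RBCs lysed with 0.15% saponin in PBS on ice for 10 min, then washed three times with cold PBS. About 1 × 10^6 parasites per lane run on 15% SDS-PAGE in Laemmli buffer; Coomassie staining used to look for undigested hemoglobin.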

The test system of assay [3] is Plasmodium falciparum. Briefly: Growth inhibition as reduced parasitaemia at 24 hrs for Plasmodium falciparum 3D7 by Giemsa-stained smear counting. Set-up: scale not given: the % may be the effect or the level left.
Assay [4] deals with Plasmodium falciparum. Kind of assay: Growth inhibition after 10 hrs of Plasmodium falciparum expressing KAHRP-His-GFP at 100 uM. Type of assay: functional, organism-based. In short, it runs like this:
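KAHRP(-His)-GFP transgenic line, kept on 0.25 nM WR99210, sorbitol-synchronized, cultured in human RBCs (4% hematocrit) in RPMI. Peptide added at the ring stage. GFP fluorescence imaged after 3 h and 10 h of treatment, with bright field and DAPI; growth arrest read as loss of GFP signal.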

Assay [5] concerns Plasmodium falciparum. Briefly: Growth inhibition as abnormal food vacuole formation after 36 hrs in Plasmodium falciparum trophozoite infected erythrocytes. Type of assay: functional, organism-based.
Assay [6] deals with Plasmodium falciparum. Kind of assay: Growth inhibition as merozoite release after 36 hrs in Plasmodium falciparum infected erythrocytes. Type of assay: functional, organism-based.
For assay [7], the system named is Plasmodium falciparum. Kind of assay: Inhibition of Plasmodium falciparum recombinant falcipain-1. The procedure, abridged:
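Active recombinant falcipain-1 incubated with prodomain peptide; protease activity read as fluorescence from Z-FR-AMC cleavage at pH 5.5, followed over 30 min. Three independent sets of experiments.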

A further assay deals with T2, Falcipain 2 (Plasmodium falciparum, UniProt Q9N6S8).
T2 sequence (Q9N6S8 whole entry): T1 sequence (whole entry)
Briefly: (§2) Inhibition of Plasmodium falciparum recombinant falcipain-2. The procedure, abridged: (§3)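 Refolded recombinant falcipain-2 at 200 nM, preincubated with peptide for 10 min at room temperature. Z-F-R-AMC then added at 7 µM in 100 mM sodium acetate pH 5.5 with 10 mM DTT. AMC release (ex 355/em 460 nm) followed for 30 min at room temperature. Km/Vmax from varied substrate; Ki from double-reciprocal plot; three experiments.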

The test system of assay [8] is Plasmodium falciparum. Kind of assay: Growth inhibition at 24 hrs of Plasmodium falciparum 3D7 at 100 uM by [3H]hypoxanthine uptake. Type of assay: functional. The procedure, abridged: as §1
The target of assay [9] is T1, Falcipain 2 (Plasmodium falciparum). The description is as §2. In short, it runs like this:
as §3

For assay [10] the target is unchanged. Kind of assay: Inhibition of Plasmodium falciparum 3D7 falcipain-2 in RBC assessed as Z-FR-AMC substrate hydrolysis by confocal microscopy relative to control. As to conditions: concentration not given here. The procedure, abridged: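 3D7 cultures at 4-5% parasitemia given FITC-labelled peptide for 10 h at 24-28 h post-invasion. After washing in complete medium, Z-F-R-AMC added for 10 min. Confocal imaging: FITC excitation 488 nm, emission 505-530 nm; released AMC captured through a UV band-pass filter. Fluorescence averaged over selected whole parasites and compared with untreated infected cells.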

As to `CSCC[C@H](NC(=O)[C@H](CC(N)=O)NC(=O)[C@@H](NC(=O)[C@H](CCCCN)NC(=O)[C@H](Cc1c[nH]cn1)NC(=O)[C@H](C)NC(=O)[C@H](CC(N)=O)NC(=O)[C@H](CCC(N)=O)NC(=O)[C@H](CC(C)C)NC(=O)[C@H](Cc1ccccc1)NC(=O)[C@@H](NC(=O)[C@H](CCC(N)=O)NC(=O)[C@H](Cc1ccccc1)NC(=O)[C@H](CCCNC(=N)N)NC(=O)[C@H](CCC(=O)O)NC(=O)[C@H](CCCCN)NC(=O)[C@H](CCSC)NC(=O)[C@@H](N)CCC(=O)O)C(C)C)C(C)C)C(=O)N[C@@H](Cc1c[nH]cn1)C(=O)N[C@@H](CC(N)=O)C(=O)O` (H-EMKERFQVFLQNAHKVNMHN-OH), the outcome in the assay on Plasmodium falciparum [1] was inactive.
As to `CC[C@H](C)[C@H](NC(=O)[C@H](Cc1ccccc1)NC(=O)[C@H](CCSC)NC(=O)[C@H](Cc1ccc(O)cc1)NC(=O)[C@H](Cc1ccccc1)NC(=O)[C@H](CCC(N)=O)NC(=O)[C@H](CC(N)=O)NC(=O)[C@@H](NC(=O)[C@H](Cc1c[nH]cn1)NC(=O)[C@H](CCC(=O)O)NC(=O)[C@H](C)NC(=O)[C@H](CC(N)=O)NC(=O)[C@H](CC(N)=O)NC(=O)[C@H](CCSC)NC(=O)[C@@H](N)CC(C)C)[C@@H](C)CC)C(=O)O` (H-LMNNAEHINQFYMFI-OH), the outcome (in assay [2]; in the assay on Plasmodium falciparum [4]; in the assay with Plasmodium falciparum [5]; in the assay with Plasmodium falciparum [6]) was Active. For the same molecule, the Activity with Plasmodium falciparum [3] is reported as 50%. Moreover, the outcome in the assay on Plasmodium falciparum [7] was inactive. Moreover, the Ki at Falcipain 2 worked out at 3.8 µM. The molecule further yielded an inhibition at 100 µM in the assay on Plasmodium falciparum [8] of 50%.
Turning to `CC(C)C[C@H](NC(=O)[C@H]1O[C@@H]1C(=O)O)C(=O)NCCCCN=C(N)N`, in assay [2], the result was Active.
As for `CC[C@H](C)[C@H](N)C(=O)N[C@@H](CO)C(=O)N[C@@H](CCC(N)=O)C(=O)N[C@@H](C)C(=O)N[C@H](C(=O)N[C@@H](Cc1cnc[nH]1)C(=O)N[C@@H](C)C(=O)N[C@@H](C)C(=O)N[C@@H](Cc1cnc[nH]1)C(=O)N[C@@H](C)C(=O)N[C@@H](CCC(=O)O)C(=O)N[C@H](C(=O)N[C@@H](CC(N)=O)C(=O)N[C@@H](CCC(=O)O)C(=O)N[C@@H](C)C(=O)NCC(=O)N[C@@H](CCCNC(=N)N)C(=O)O)[C@@H](C)CC)C(C)C` [ovalbumin peptide] (H-ISQAVHAAHAEINEAGR-OH), the result (in the assay on Plasmodium falciparum [1]; in assay [9]) was inactive. The same molecule registered an inhibition at 100 µM with Plasmodium falciparum [8] of 80%.
Take `CC(C)C[C@H](NC(=O)[C@H](Cc1ccccc1)NC(=O)[C@@H](NC(=O)[C@H](CCC(N)=O)NC(=O)[C@H](Cc1ccccc1)NC(=O)[C@@H](N)CCCNC(=N)N)C(C)C)C(=O)N[C@@H](CCC(N)=O)C(=O)N[C@@H](CC(N)=O)C(=O)N[C@@H](C)C(=O)N[C@@H](Cc1c[nH]cn1)C(=O)N[C@@H](CCCCN)C(=O)N[C@H](C(=O)O)C(C)C` (H-RFQVFLQNAHKV-OH): the result with Plasmodium falciparum [1] was inactive.
On to `CC[C@H](C)[C@H](NC(=O)[C@H](Cc1ccccc1)NC(=O)[C@@H](NC(=O)[C@H](Cc1ccc(O)cc1)NC(=O)[C@H](Cc1ccccc1)NC(=O)[C@H](CCC(N)=O)NC(=O)[C@H](CC(N)=O)NC(=O)[C@@H](NC(=O)[C@H](Cc1c[nH]cn1)NC(=O)[C@H](CCC(=O)O)NC(=O)[C@@H](NC(=O)[C@H](CC(N)=O)NC(=O)[C@H](CC(N)=O)NC(=O)[C@H](CCSC)NC(=O)[C@@H](N)CC(C)C)C(C)C)[C@@H](C)CC)[C@@H](C)O)C(=O)O` (H-LMNNVEHINQFYTFI-OH), for which, in [9], the result was Active.
Turning to `CC[C@H](C)[C@H](NC(=O)[C@H](Cc1ccccc1)NC(=O)[C@H](CCSC)NC(=O)[C@H](Cc1ccc(O)cc1)NC(=O)[C@H](Cc1ccccc1)NC(=O)[C@H](CCC(N)=O)NC(=O)[C@H](CC(N)=O)NC(=O)[C@@H](NC(=O)[C@H](Cc1cnc[nH]1)NC(=O)[C@H](CCC(=O)O)NC(=O)[C@H](C)NC(=O)[C@H](CC(N)=O)NC(=O)[C@H](CC(N)=O)NC(=O)[C@H](CCSC)NC(=O)[C@H](CC(C)C)NC(=S)Nc1cccc2c1C(=O)OC21c2ccccc2Oc2cc(O)ccc21)[C@@H](C)CC)C(=O)O` (some centres not stated), in assay [10], the inhibition amounted to 50%.
For the molecule `CC[C@H](C)[C@H](NC(=O)[C@H](CCSC)NC(=O)[C@H](Cc1ccc(O)cc1)NC(=O)[C@H](Cc1ccccc1)NC(=O)[C@H](CCC(N)=O)NC(=O)[C@H](CC(N)=O)NC(=O)[C@@H](NC(=O)[C@H](Cc1cnc[nH]1)NC(=O)[C@H](CCC(=O)O)NC(=O)[C@H](C)NC(=O)[C@H](CC(N)=O)NC(=O)[C@H](CC(N)=O)NC(=O)[C@H](CCSC)NC(=O)[C@H](CC(C)C)NC(=O)[C@H](CCCCN)NC(=O)[C@H](CCCCN)NC(=O)[C@H](Cc1c[nH]c2ccccc12)NC(=O)[C@H](CCCCN)NC(=O)[C@H](CCSC)NC(=O)[C@H](CCCNC(=N)N)NC(=O)[C@H](CCCNC(=N)N)NC(=O)[C@H](CC(N)=O)NC(=O)[C@H](CCC(N)=O)NC(=O)[C@H](Cc1ccccc1)NC(=O)[C@H](Cc1c[nH]c2ccccc12)NC(=O)[C@@H](NC(=O)[C@H](CCCCN)NC(=O)[C@@H](NC(=O)[C@H](CCC(N)=O)NC(=O)[C@@H](N)CCCNC(=N)N)[C@@H](C)CC)[C@@H](C)CC)[C@@H](C)CC)C(=O)O` (H-RQIKIWFQNRRMKWKKLMNNAEHINQFYMI-OH), the Activity in the assay on Plasmodium falciparum [3] came to 50%.

Broadly, the Ki is a dissociation constant, usually derived from enzyme kinetics or from competition with a known ligand. Usually inhibition stands for the relative decrease from the control value, in per cent.
